In series [1] the test system is Quadruplex DNA. The series is described as follows: Stabilization of 5'-FAM/3'-TAMRA labeled c-myc promoter G-quadruplex DNA FPu22T (unknown origin) assessed as change in melting temperature at 5 uM by FRET assay (reference value: 66.5 degreeC). The class given is nucleic-acid assay. Summed up: (§1)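 FRET melting of dual FAM/TAMRA-labelled FPu22T annealed in 10 mM Tris-HCl pH 7.4 with KCl. Final 0.2 µM DNA with or without ligand. Excitation 470 nm, emission 530 nm, read every 1 °C over 37–99 °C on a real-time PCR cycler. ΔTm = Tm(DNA+ligand) − Tm(DNA).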

The nature of series [2]: Stabilization of 5'-FAM/3'-TAMRA labeled hairpin DNA F10T (unknown origin) assessed as change in melting temperature at 5 uM by FRET assay.
Series [3] is described as follows: Stabilization of 5'-FAM/3'-TAMRA labeled c-myc promoter i-motif DNA FPy33T (unknown origin) assessed as change in melting temperature at 5 uM by FRET assay (reference value: 53.2 degreeC). Summed up: (§2)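 FRET melting of dual FAM/TAMRA-labelled FPy33T annealed in 1× BPES (30 mM potassium phosphate, 1 mM EDTA, 100 mM KCl), pH 5.5. Final 0.2 µM DNA with or without ligand. Excitation 470 nm, emission 530 nm, read every 1 °C over 37–99 °C. ΔTm taken against DNA alone.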

Series [4] in a line: Stabilization of 5'-FAM/3'-TAMRA labeled hairpin DNA F10T (unknown origin) assessed as change in melting temperature at 1 uM by FRET assay (reference value: 59.1 degreeC).
Series [5] can be described thus: Binding affinity to 5'-biotin labeled c-myc promoter i-motif DNA Py33 (unknown origin) by surface plasmon resonance method. Put shortly: (§3)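 SPR: 5'-biotin DNA diluted to 1 μM and captured (1000 RU) on a sensor chip, with a blank cell as reference. Running buffers: Py33 in 20 mM MES pH 5.8, 100 mM KCl, 0.05% Tween-20; Pu27 and duplex in 50 mM Tris-HCl pH 7.4, 100 mM KCl. Six ligand concentrations serially diluted from DMSO stock. Association 260 s, dissociation 300 s at 25 °C; NaOH regeneration; blank sensorgrams subtracted.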
In general terms: Surface plasmon resonance follows binding to a sensor surface in real time, without labels.

The target in another series is ssDNA. Description: Binding affinity to 5'-biotin labeled single-stranded DNA Py33 (unknown origin) by surface plasmon resonance method. The class given is nucleic-acid assay.
A short description of series [6]: Stabilization of 5'-FAM/3'-TAMRA labeled c-myc promoter i-motif DNA FPy33T (unknown origin) assessed as change in melting temperature at 1 uM by FRET assay (reference value: 53.2 degreeC). Put shortly:
as §2

For series [7], the target named is Quadruplex DNA. The series is described as follows: Binding affinity to 5'-biotin labeled c-myc promoter G-quadruplex DNA Pu27 (unknown origin) by surface plasmon resonance method. The class given is nucleic-acid assay. Put shortly:
as §3

For another series, the target named is dsDNA. Description: Binding affinity to 5'-biotin labeled duplex DNA (unknown origin) by surface plasmon resonance method. It is filed as nucleic-acid assay. Put shortly:
as §3

Series [8] concerns Quadruplex DNA. The series is described as follows: Stabilization of c-myc promoter G-quadruplex DNA Pu27 (unknown origin) in pH 7.4 Tris-HCl buffer by CD spectroscopy. It is filed as nucleic-acid assay. Summed up: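 Pu27 at 1 µM in 10 mM Tris-HCl pH 7.4, with or without ligand. Annealed at 95 °C for 5 min, cooled to room temperature, stored at 4 °C overnight. CD spectra taken in a 4 mm cuvette over 230–350 nm, three scans averaged, smoothed and buffer-baseline corrected.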

For series [9], the system named is Quadruplex DNA. The series is described as follows: Stabilization of 5'-FAM/3'-TAMRA labeled c-myc promoter G-quadruplex DNA FPu22T (unknown origin) assessed as change in melting temperature at 1 uM by FRET assay (reference value: 66.5 degreeC). The class given is nucleic-acid assay. Put shortly: as §1
For a further series, the system named is SiHa. The series is described as follows: Antiproliferative activity against human SiHa cells after 48 hrs by MTT assay. The class given is functional, cell-based. Put shortly:
(§4)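 Cells seeded at 5.0×10^3 per well, pre-incubated 12 h at 37 °C, 5% CO2, then exposed to compounds for 48 h; DMSO-only control. MTT (2.5 mg/mL) added for 4 h, formazan dissolved in DMSO, absorbance at 570 nm. Each dose tested in triplicate; IC50 from percentage survival relative to negative control.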
(In general: Tetrazolium dyes change colour on reduction, which living cells bring about.)

Another series concerns A549. Description: Antiproliferative activity against human A549 cells after 48 hrs by MTT assay. It is filed as functional, cell-based. The following applies: A549, 48 h. Put shortly: as §4
Series [10] in a line: Stabilization of c-myc promoter i-motif DNA Py33 (unknown origin) assessed as decrease in negative peak intensity at pH 5.5 measured at 260 nanometer by CD spectroscopy. Summed up: (§5)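 Py33 at 1 µM in 1× BPES pH 5.5 (pH 6.8 random-coil reference), with or without ligand. Annealed at 95 °C for 5 min, cooled, kept at 4 °C overnight. CD spectra in a 4 mm cuvette over 230–350 nm, three scans averaged, buffer-corrected; peaks followed at 288 and 260 nm.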

Another series deals with A-375. The series is described as follows: Antiproliferative activity against human A-375 cells after 48 hrs by MTT assay. The class given is functional, cell-based. The settings on record: A-375, 48 h. Summed up: as §4
The subject of a further series is U2OS. The series is described as follows: Antiproliferative activity against human U2OS cells after 48 hrs by MTT assay. It is filed as functional, cell-based. Put shortly: as §4
A short description of series [11]: Stabilization of c-myc promoter i-motif DNA Py33 (unknown origin) assessed as reduction in appearance of random coil confirmation at pH 5.5 by CD spectroscopy. Summed up:
as §5

Series [12] in a line: Stabilization of c-myc promoter i-motif DNA Py33 (unknown origin) assessed as decrease in positive peak intensity at pH 5.5 measured at 288 nanometer by CD spectroscopy. Put shortly: as §5
A further series relates to HCT-116. Description: Antiproliferative activity against human HCT-116 cells after 48 hrs by MTT assay. It is filed as functional, cell-based. The settings on record: HCT-116, 48 h. Summed up: as §4
In a further series the test system is HeLa. Description: Antiproliferative activity against human Hela cells after 48 hrs by MTT assay. It is filed as functional, cell-based. Put shortly: as §4
The test system of the next series is Huh-7. The series is described as follows: Antiproliferative activity against human Huh-7 cells after 48 hrs by MTT assay. It is filed as functional, cell-based. The following applies: Huh-7, 48 h. Summed up:
as §4

Series [13] in a line: Drug uptake in human SiHa cells. It is filed as ADME, cell-based.
A short description of series [14]: Stabilization of c-myc promoter i-motif DNA Py33 (unknown origin) assessed as increase in slower migration band incubated overnight by silver staining based PAGE analysis. Summed up:
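Py33 (3 µM) co-annealed with increasing ligand in 1× BPES pH 6.8 at 95 °C for 5 min, cooled, held at 4 °C overnight. Run on native 20% acrylamide in 1× TBE at 140 V for 5 h at 5 °C, then silver-stained.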

Series [15] is described as follows: Stabilization of c-myc promoter i-motif DNA Py33 (unknown origin) assessed as effect on melting temperature at 5 uM by CD spectroscopy. Summed up: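 CD melting: Py33 at 1 µM in 1× BPES pH 6.4, with or without ligand. Annealed at 95 °C for 5 min, slowly cooled, then heated at 1 °C/min while monitoring 260 nm. Tm obtained by curve fitting.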
For series [16], the system named is Quadruplex DNA. Description: Stabilization of c-myc promoter G-quadruplex DNA Pu27 (unknown origin) assessed as effect on melting temperature at 5 uM by CD spectroscopy. The class given is nucleic-acid assay. Summed up:
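CD melting: Pu27 diluted to 1 µM in 10 mM Tris-HCl, 5 mM KCl, pH 7.4, with or without ligand. Annealed at 95 °C for 5 min, slowly cooled, then heated at 1 °C/min while monitoring 260 nm. Tm obtained by curve fitting.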

Active and inactive are the calls of the source. No cut-off for these calls is given here.

As to `Cc1ccc2nc3ccc(C)cc3c(NCCNCCNc3c4cc(C)ccc4nc4ccc(C)cc34)c2c1`, the ΔTm (in general, the shift of the melting midpoint relative to a reference) with Quadruplex DNA [1] came out at 6.2 °C; in series [2], 2.5 °C; in [3], 16 °C.
`COC(=O)c1ccc2nc3ccc(C)cc3c(NCCOCCOCCNc3c4cc(C)ccc4nc4ccc(C(=O)OC)cc34)c2c1`: the shift in melting temperature (ΔTm) came out at 2.5 °C in series [4], 1 °C in series [6] and 14.3 °C in the series with Quadruplex DNA [9]. Besides, the equilibrium dissociation constant (Kd) (commonly the constant that tells how readily two partners part at equilibrium) is 10300 nM in series [5], 2900 nM on ssDNA, 1400 nM at Quadruplex DNA [7] and 12500 nM on dsDNA. For the same compound, in the series with Quadruplex DNA [8], the outcome was Active.
`Cc1ccc2nc3ccc(C)cc3c(NCCN(C)C)c2c1`: the ΔTm stood at 4.1 °C in series [4]; 8.3 °C in the series with Quadruplex DNA [1]; 2.7 °C in series [6]; 6.8 °C in [2]; 10 °C in [3]; 6.2 °C in the series on Quadruplex DNA [9]. For the same compound, the affinity on dsDNA, expressed as Kd, was 13100 nM.
In the case of `c1ccc2c(NCCCNCCNCCCNc3c4ccccc4nc4ccccc34)c3ccccc3nc2c1`, the IC50 – broadly, the midpoint of a concentration-inhibition curve – was 2000 nM in the series with SiHa; 280 nM in the series on A549; 430 nM with A-375; 380 nM in the series with U2OS; 690 nM in the series with HCT-116; 270 nM with HeLa. In the series on Huh-7, it took 190 nM to reach half-maximal inhibition (IC50). The ΔTm is 9.8 °C in [4], 11.8 °C in [6] and 12.5 °C with Quadruplex DNA [9]. Besides, the outcome in series [10], in series [11] and in [12] was Active. The Kd was 3800 nM in [5], 13800 nM on Quadruplex DNA [7] and 6000 nM at dsDNA.
As for `Cc1ccc2nc3ccc(C(=O)NCCCN(C)C)cc3c(NCCOCCOCCNc3c4cc(C)ccc4nc4ccc(C(=O)NCCCN(C)C)cc34)c2c1`, the ΔTm in [4] is 2.2 °C; in [6], 27.4 °C; in the series with Quadruplex DNA [9] it was 8.3 °C. The outcome in series [10], in [11] and in series [12] was Active. For the same compound, the Kd was determined as 8500 nM in series [5], 3700 nM at Quadruplex DNA [7] and 17400 nM at dsDNA. The Drug uptake entry in series [13] is recorded as “Not Active”.
As for `Cc1ccc2nc3ccc(C(=O)NCCCN(C)C)cc3c(NCCCNCCNCCCNc3c4cc(C)ccc4nc4ccc(C(=O)NCCCN(C)C)cc34)c2c1`, the ΔTm in series [4] was 2.8 °C; in series [6] it was 24.3 °C; in the series on Quadruplex DNA [9], 17.1 °C. In addition, the outcome (in series [10]; in series [11]; in [12]; in series [15]; with Quadruplex DNA [16]) was Active. Also, the equilibrium dissociation constant (Kd) in [5] amounted to 1000 nM; on Quadruplex DNA [7] it was 2700 nM; on dsDNA it was 21700 nM. In series [13], the Drug uptake entry is reported as “Not Active”. The Activity result in series [14] is “Dose-dependent effect”.
Turning to `Cc1ccc2nc3ccccc3c(NCCOCCOCCNc3c4ccccc4nc4ccc(C)cc34)c2c1`, the half-inhibitory concentration (IC50) with SiHa stood at 2770 nM; with A549, 810 nM; in the series with A-375 it was 1880 nM; in the series on U2OS, 2160 nM; in the series with HCT-116, 860 nM; in the series with HeLa it was 320 nM. The IC50 in the series on Huh-7 amounted to 2140 nM. The shift in melting temperature (ΔTm) in series [4] is 3 °C; in series [6] it was 0.1 °C; in the series on Quadruplex DNA [9], 14.3 °C. The dissociation constant Kd in series [5] is 13000 nM; at ssDNA, 21600 nM; on Quadruplex DNA [7], 5100 nM; on dsDNA it was 33200 nM. Also, the result in the series on Quadruplex DNA [8] was Active.

The values are drawn from ChEMBL document CHEMBL4725346, “Syntheses and Evaluation of New Bisacridine Derivatives for Dual Binding of G-Quadruplex and i-Motif in Regulating Oncogene c-myc Expression” (J Med Chem, 2020).
